From ChEMBL document CHEMBL1122058, “Agents for the treatment of brain injury. 1. (Aryloxy)alkanoic acids” (J Med Chem, 1982)
Calls of active or inactive are those of the source. The calls are words filed in the database; no cut-off is given here.

What was measured:
Felis catus [1] = organism: Felis catus; test: In vitro inhibition of HCO3- stimulated swelling in cat cerebrocortical tissue slice; format: functional; details: read-out: I 50
Summary of the method: (§1)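 Cat cerebral cortex slices (~150 mg, 0.5 mm) incubated aerobically 60 min at 37 °C in K+-rich (27 mM) Hepes-buffered saline-glucose with test compound as Na salt. HCO3- (NaHCO3 or TEAB) added from sidearm at 20 min to 10 mM final; HCO3- flasks gassed with 2.5% CO2/97.5% O2. Swelling by reweighing; Na+/K+ by flame photometry, Cl- by amperometric titration. Units: per g initial fresh weight; means ± SE, Student's t test.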

[2] = Dissociation constant (pKa) (determined in 30% EtOH); format: physicochemical
[3] = Distribution coefficient (D %) between octanol and buffer of pH 7.4; format: physicochemical; details: octanol/water
Felis catus [4] = test: Mortality of animals recorded as the number of animals dead out of the total animals (39) taken for the study at dose 1 mg/kg; format: functional
Summary of the method: (§2)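 Adult conditioned cats (2.5–4 kg) under iv methohexital (13.25 mg/kg, plus 2.75 mg/kg if needed) received machine-induced acceleration/deceleration head injury. Forty min later they were paralysed with gallamine and ventilated with 6% O2/94% N2 for 60 min (arterial pO2 23 ± 1 torr). Drug was given iv 20 min post-injury, before hypoxemia. Mortality was scored as dead/total, chi-square tested.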

Rattus norvegicus [5] = organism: Rattus norvegicus; test: Relative salidiuretic efficacy was scored in Rat; Marginal; format: functional, organism-based; details: Urine
Homo sapiens [6] = organism: Homo sapiens; test: Relative salidiuretic efficacy was scored in human; very marked; format: functional, organism-based; details: Urine
Canis familiaris [7] = organism: Canis familiaris; test: Relative salidiuretic efficacy was scored in dog; very marked; format: functional, organism-based; details: Canis lupus familiaris; Urine
Pan troglodytes [8] = organism: Pan troglodytes; test: Relative salidiuretic efficacy was scored in chimpanzee; very marked; format: functional, organism-based; details: Urine
Felis catus [9] = organism: Felis catus; test: In vitro inhibition of HCO3- stimulated swelling in cat cerebrocortical tissue slice; At no concentration was swelling inhibited 100%; format: functional; details: read-out: I 50; summary of the method: as §1
Rattus norvegicus [10] = organism: Rattus norvegicus; test: Relative salidiuretic efficacy was scored in Rat; weak; format: functional, organism-based; details: Urine
Pan troglodytes [11] = organism: Pan troglodytes; test: Relative salidiuretic efficacy was scored in chipanze; weak; format: functional, organism-based; details: Urine
Canis familiaris [12] = organism: Canis familiaris; test: Relative salidiuretic efficacy was scored in dog; Marginal; format: functional, organism-based; details: Canis lupus familiaris; Urine
Felis catus [13] = test: Mortality of animals recorded as the number of animals dead out of the total animals (18) taken for the study at dose 30 mg/kg given q.i.d.; format: functional; summary of the method: as §2
Rattus norvegicus [14] = organism: Rattus norvegicus; test: Relative salidiuretic efficacy was scored in Rat; inactive; format: functional, organism-based; details: Urine
Canis familiaris [15] = organism: Canis familiaris; test: Relative salidiuretic efficacy was scored in dog; inactive; format: functional, organism-based; details: Canis lupus familiaris; Urine
[16] = Compound was tested for bicarbonate stimulated swelling of Cerebrocortical slices from cat with addition of Sodium Bicarbonate (NaHCO3) (in vitro); summary of the method: as §1
Canis familiaris [17] = organism: Canis familiaris; test: Relative salidiuretic efficacy was scored in dog; moderate; format: functional, organism-based; details: Canis lupus familiaris; Urine
Felis catus [18] = organism: Felis catus; test: Evaluated for chloride ion content of Cerebrocortical slices in cat with addition of Triethylammonium Bicarbonate (TEAB).; format: functional; summary of the method: as §1
Pan troglodytes [19] = organism: Pan troglodytes; test: Relative salidiuretic efficacy was scored in chimpanzee; moderate; format: functional, organism-based; details: Urine
Felis catus [20] = organism: Felis catus; test: In vitro inhibition of tissue swelling of Cerebrocortical slices from cat with out additions; format: functional; summary of the method: as §1
Felis catus [21] = organism: Felis catus; test: Evaluated for Potassium ion content of Cerebrocortical slices in cat with addition of Triethylammonium Bicarbonate (TEAB).; format: functional; summary of the method: as §1
Felis catus [22] = organism: Felis catus; test: Evaluated for Potassium ion content of Cerebrocortical slices in cat with addition of Sodium Bicarbonate (NaHCO3).; format: functional; summary of the method: as §1
Rattus norvegicus [23] = organism: Rattus norvegicus; test: Relative salidiuretic efficacy was scored in Rat; moderate; format: functional, organism-based; details: Urine
Felis catus [24] = organism: Felis catus; test: (§3) Evaluated for chloride ion content of Cerebrocortical slices in cat with out additions; format: functional; summary of the method: as §1
Felis catus [25] = organism: Felis catus; test: (§4) Evaluated for Potassium ion content of Cerebrocortical slices in cat with out additions; format: functional; summary of the method: as §1
Felis catus [26] = organism: Felis catus; test: In vitro inhibition of tissue swelling of Cerebrocortical slices from cat with out additions
Homo sapiens [27] = organism: Homo sapiens; test: Relative salidiuretic efficacy was scored in human; moderate; format: functional, organism-based; details: Urine
[28] = Compound was tested for bicarbonate stimulated swelling of Cerebrocortical slices from cat with addition of Triethylammonium Bicarbonate (TEAB) (in vitro); format: functional; summary of the method: as §1
Felis catus [29] = organism: Felis catus; test: as §3; format: functional; summary of the method: as §1; remark: listed apart in the source
Felis catus [30] = organism: Felis catus; test: In vitro inhibition of tissue swelling of Cerebrocortical slices from cat with addition of Triethylammonium Bicarbonate (TEAB).; format: functional; summary of the method: as §1
Felis catus [31] = organism: Felis catus; test: Evaluated for Sodium ion content of Cerebrocortical slices in cat with addition of Sodium Bicarbonate (NaHCO3).; format: functional; summary of the method: as §1
Felis catus [32] = organism: Felis catus; test: Evaluated for Sodium ion content of Cerebrocortical slices in cat with addition of Triethylammonium Bicarbonate (TEAB).; format: functional; summary of the method: as §1
Felis catus [33] = organism: Felis catus; test: In vitro inhibition of tissue swelling of Cerebrocortical slices from cat with addition of Sodium Bicarbonate (NaHCO3).; format: functional; summary of the method: as §1
Felis catus [34] = organism: Felis catus; test: Evaluated for chloride ion content of Cerebrocortical slices in cat with addition of Sodium Bicarbonate (NaHCO3).; format: functional; summary of the method: as §1
Felis catus [35] = test: Mortality of animals recorded as the number of animals dead out of the total animals (42) taken for the study at dose 1 mg/kg; format: functional; summary of the method: as §2
Felis catus [36] = organism: Felis catus; test: Evaluated for Sodium ion content of Cerebrocortical slices in cat with out additions; format: functional; summary of the method: as §1
Felis catus [37] = organism: Felis catus; test: Evaluated for Sodium ion content of Cerebrocortical slices in cat with out additions
Felis catus [38] = organism: Felis catus; test: as §4; format: functional; summary of the method: as §1; remark: listed apart in the source

CC1(C2CCCC2)Cc2cc(OCc3ccc(C(=O)O)cc3)c(Cl)c(Cl)c2C1=O (racemic)
IC50 (Felis catus [1]): > 10000 nM | pKa [2]: 6.2 | Distribution [3]: 100%

C=C(CC)C(=O)c1ccc(OCC(=O)O)c(Cl)c1Cl [ETHACRYNIC ACID]
Mortality (Felis catus [4]): 14 | IC50 (Felis catus [1]): 1000 nM | Relative salidiuretic activity (Rattus norvegicus [5]): Marginal | Distribution [3]: 61% | Relative salidiuretic activity (Homo sapiens [6]): Marginal | Relative salidiuretic activity (Canis familiaris [7]): Marginal | Relative salidiuretic activity (Pan troglodytes [8]): Marginal

CCCC1(C2CCCC2)Cc2cc(OCCCC(=O)O)c(Cl)c(Cl)c2C1=O (racemic)
IC50 (Felis catus [9]): 8 nM | pKa [2]: 4.1 | Relative salidiuretic activity (Rattus norvegicus [5]): Marginal | Distribution [3]: 99.6%

O=C(O)COc1cc2c(c(Cl)c1Cl)C(=O)C(CC1CCCC1)C2 (racemic)
IC50 (Felis catus [1]): 10 nM | Relative salidiuretic activity (Rattus norvegicus [10]): Marginal | Relative salidiuretic activity (Pan troglodytes [11]): Marginal | pKa [2]: 3.8 | Relative salidiuretic activity (Canis familiaris [12]): Marginal | Distribution [3]: 97%

CCCCC1(C2CCCC2)Cc2cc(OCC(=O)O)c(Cl)c(Cl)c2C1=O (racemic)
IC50 (Felis catus [1]): 3 nM | Relative salidiuretic activity (Rattus norvegicus [10]): weak | pKa [2]: 3.9 | Distribution [3]: 99%

CCCC[C@@]1(C2CCCC2)Cc2cc(OCC(=O)O)c(Cl)c(Cl)c2C1=O
IC50 (Felis catus [1]): 50000 nM | Relative salidiuretic activity (Rattus norvegicus [10]): weak | pKa [2]: 3.9 | Distribution [3]: 99%

CCCC[C@]1(C2CCCC2)Cc2cc(OCC(=O)O)c(Cl)c(Cl)c2C1=O
IC50 (Felis catus [1]): 0.3 nM | Relative salidiuretic activity (Rattus norvegicus [10]): weak | pKa [2]: 3.9 | Distribution [3]: 99%

CCC1(C2CCCC2)Cc2cc(OCCCC(=O)O)c(Cl)c(Cl)c2C1=O (racemic)
IC50 (Felis catus [1]): > 10 nM | pKa [2]: 3.8 | Relative salidiuretic activity (Rattus norvegicus [5]): Marginal | Distribution [3]: 98.7%

C[C@H]1CC2C(C(O)CC3(C)C2CC[C@]3(O)C(=O)COC(=O)CCC(=O)[O-])C2(C)C=CC(=O)C=C12.[Na+] (stereo partly specified)
Mortality (Felis catus [13]): 9

CC1(Cc2ccccc2)Cc2cc(OCCCC(=O)O)c(Cl)c(Cl)c2C1=O (racemic)
IC50 (Felis catus [1]): > 100000 nM | pKa [2]: 6.3 | Distribution [3]: 99.5%

CCCC[C@]1(C2CCCC2)Cc2cc(OCCCC(=O)O)c(Cl)c(Cl)c2C1=O
IC50 (Felis catus [1]): 1000 nM | Relative salidiuretic activity (Rattus norvegicus [14]): inactive | pKa [2]: 4.4 | Distribution [3]: 99.9%

CC1(c2ccccc2)Cc2cc(OCCCC(=O)O)c(Cl)c(Cl)c2C1=O (racemic)
pKa [2]: 6.4 | Distribution [3]: 99% | Relative salidiuretic activity (Canis familiaris [15]): inactive

CC1(C2CCCC2)Cc2cc(OC/C=C/CC(=O)O)c(Cl)c(Cl)c2C1=O (racemic)
IC50 (Felis catus [1]): > 40000 nM | pKa [2]: 5.1 | Distribution [3]: 98%

CC1(C2CCCC2)Cc2cc(OCC(=O)O)c(Cl)c(Cl)c2C1=O (racemic)
Activity [16]: 100 | IC50 (Felis catus [1]): 200 nM | Relative salidiuretic activity (Canis familiaris [17]): marked | Activity (Felis catus [18]): 104.8 µM/g | Relative salidiuretic activity (Pan troglodytes [19]): marked | Tissue swelling (Felis catus [20]): 179 µL/g | Activity (Felis catus [21]): 91.4 µM/g | Activity (Felis catus [22]): 97.1 µM/g | Relative salidiuretic activity (Rattus norvegicus [23]): marked | Activity (Felis catus [24]): 89.9 µM/g | Activity (Felis catus [25]): 94.4 µM/g | pKa [2]: 3.9 | Tissue swelling (Felis catus [26]): 170 µL/g | Distribution [3]: 90% | Relative salidiuretic activity (Homo sapiens [27]): marked | Activity [28]: 100 | Activity (Felis catus [29]): 90.2 µM/g | Tissue swelling (Felis catus [30]): 293 µL/g | Activity (Felis catus [31]): 116.3 µM/g | Activity (Felis catus [32]): 118.8 µM/g | Tissue swelling (Felis catus [33]): 268 µL/g | Activity (Felis catus [34]): 98.2 µM/g | Mortality (Felis catus [35]): 11 | Activity (Felis catus [36]): 101.6 µM/g | Activity (Felis catus [37]): 100.4 µM/g | Activity (Felis catus [38]): 93.5 µM/g
